According to ChEMBL document CHEMBL3576866, “Discovery of a Cyclic Boronic Acid β-Lactamase Inhibitor (RPX7009) with Utility vs Class A Serine Carbapenemases” (J Med Chem, 2015):
The source made the active and inactive calls. The rule behind the calls is not given here.

How the values were obtained:
[1] = AUC (0 to infinity) in rat at 300 mg/kg, iv administered as 0.5 hrs infusion by HPLC-MS method; format: ADME, organism-based; parameters: dose 300 mg/kg, time infinity, route intravenous; conditions: in vivo
[2] = target: T1, Class A carbapenemase (Enterobacter cloacae) (UniProt A7WP95); test: Inhibition of Enterobacter cloacae ECL1058 KPC-3 assessed as ertapenem MIC at 4 ug/ml by broth microdilution method
T1 sequence (whole entry): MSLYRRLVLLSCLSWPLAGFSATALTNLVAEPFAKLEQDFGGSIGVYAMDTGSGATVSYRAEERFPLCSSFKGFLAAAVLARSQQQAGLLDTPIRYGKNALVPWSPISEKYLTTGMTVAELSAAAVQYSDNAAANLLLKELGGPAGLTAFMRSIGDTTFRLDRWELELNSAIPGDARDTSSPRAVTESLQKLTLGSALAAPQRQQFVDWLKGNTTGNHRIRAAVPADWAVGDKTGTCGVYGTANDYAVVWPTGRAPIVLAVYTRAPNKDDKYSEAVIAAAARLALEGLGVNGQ

Klebsiella pneumoniae [3] = test: Inhibition of Klebsiella pneumoniae KP1009 CTX-M-15 assessed as cefepime MIC at 4 ug/ml by broth microdilution method
[4] = AUC in human at 1 g administered as 3 hrs of infusion; format: ADME, organism-based; conditions: in vivo, iv
Klebsiella oxytoca [5] = test: Inhibition of Klebsiella oxytoca KX1001 OXA-2 assessed as cefepime MIC at 4 ug/ml by broth microdilution method
How it was run: (§1)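 CLSI broth microdilution (M07-A9) against clinical strains expressing serine β-lactamases.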

Enterobacter cloacae = test: Inhibition of Enterobacter cloacae ECL1058 SHV-11 assessed as meropenem MIC at 4 ug/ml by broth microdilution method
[6] = target: Carbapenem-hydrolyzing beta-lactamase KPC (Klebsiella oxytoca) (UniProt Q848S6); test: Inhibition of Klebsiella oxytoca KX1017 KPC-2 assessed as biapenem MIC at 4 ug/ml by broth microdilution method
Carbapenem-hydrolyzing beta-lactamase KPC (Klebsiella oxytoca), sequence (Q848S6 whole entry): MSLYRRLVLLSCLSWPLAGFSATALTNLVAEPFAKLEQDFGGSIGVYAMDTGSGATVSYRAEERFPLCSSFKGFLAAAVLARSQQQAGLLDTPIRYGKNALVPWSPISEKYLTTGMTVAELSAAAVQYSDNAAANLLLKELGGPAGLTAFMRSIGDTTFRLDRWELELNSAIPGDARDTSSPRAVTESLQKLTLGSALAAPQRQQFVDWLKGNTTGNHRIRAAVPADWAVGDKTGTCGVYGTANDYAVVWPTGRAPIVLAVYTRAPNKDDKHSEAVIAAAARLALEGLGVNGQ

Klebsiella pneumoniae [7] = test: Inhibition of Klebsiella pneumoniae KP1004 KPC-2 assessed as ertapenem MIC at 4 ug/ml by broth microdilution method
How it was run: (§2)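 CLSI broth microdilution (M07-A9, 2012) MIC of the carbapenem against clinical serine carbapenemase-producing strain, tested alone and with the inhibitor held at a fixed 4 μg/mL.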

Klebsiella pneumoniae [8] = test: In vivo inhibition of KPC in Klebsiella pneumoniae KP1074 in Swiss webster neutropenic mouse lung infection model assessed as meropenem deltalog10CFU in lung at 50 mg/kg, ip administered every 2 hrs starting at 2 hrs postinfection measured after 24 hrs; format: functional
Neutrophil elastase = Neutrophil elastase (Homo sapiens, UniProt P08246); test: Inhibition of neutrophil elastase (unknown origin) using MeOSuc-AAVP-AMC as substrate preincubated for 10 mins followed by substrate addition measured for 30 mins by spectrophotometric analysis
Neutrophil elastase, sequence (P08246 whole entry): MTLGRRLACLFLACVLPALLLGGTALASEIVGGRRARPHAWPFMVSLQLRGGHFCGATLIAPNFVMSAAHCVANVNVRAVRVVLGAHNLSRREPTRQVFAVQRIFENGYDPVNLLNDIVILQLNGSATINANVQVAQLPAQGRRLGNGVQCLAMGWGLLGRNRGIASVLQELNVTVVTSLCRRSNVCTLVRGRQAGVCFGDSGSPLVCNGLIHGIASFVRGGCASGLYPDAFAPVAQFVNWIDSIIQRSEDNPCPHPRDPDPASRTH
How it was run: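 Purified commercial enzyme, mixed with inhibitor across a concentration range in 50 mM Tris-HCl pH 7.5, 1 M NaCl and held 10 min at 37 °C. MeOSuc-AAVP-AMC (30 μM) then added and fluorescence followed for 30 min. Rates expressed relative to untreated control. IC50 taken as the concentration giving 50% inhibition. AEBSF and leupeptin served as positive controls.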

[9] = target: Beta-lactamase (Klebsiella pneumoniae) (UniProt Q93LQ9); test: Inhibition of Klebsiella pneumoniae KP1083 KPC-3 assessed as biapenem MIC at 4 ug/ml by broth microdilution method; how it was run: as §2
Beta-lactamase (Klebsiella pneumoniae), sequence (Q93LQ9 as listed by the source): as the sequence (Q848S6 whole entry) above

[10] = target: Beta-lactamase (Klebsiella pneumoniae) (UniProt Q93LQ9); test: Inhibition of Klebsiella pneumoniae KP1084 KPC-3 assessed as imipenem MIC at 4 ug/ml by broth microdilution method
[11] = Inhibition of Escherichia coli recombinant P99 assessed as substrate nitrocefin degradation preincubated for 10 mins followed by substrate addition measured every 10 secs for 10 mins by spectrophotometric analysis
How it was run: (§3)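 β-Lactamases purified from overexpressing recombinant E. coli. Enzyme preincubated with inhibitor at varying concentrations for 10 min at room temperature in 50 mM Na phosphate pH 7.0, 0.1 mg/mL BSA. Then 50 μM nitrocefin (final) added and cleavage read at 490 nm every 10 s for 10 min. Ki derived by the Waley method.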

Klebsiella aerogenes = test: Inhibition of Enterobacter aerogenes EA1028 OXA-30 assessed as cefepime MIC at 4 ug/ml by broth microdilution method; how it was run: as §1
Klebsiella pneumoniae [12] = test: Inhibition of Klebsiella pneumoniae KP1087 SHV-11 assessed as ertapenem MIC at 4 ug/ml by broth microdilution method; how it was run: as §2
[13] = target: Carbapenem-hydrolyzing beta-lactamase KPC (Klebsiella oxytoca) (UniProt Q848S6); test: Inhibition of Klebsiella oxytoca KX1019 KPC-2 assessed as ertapenem MIC at 4 ug/ml by broth microdilution method
Klebsiella pneumoniae [14] = test: Inhibition of Klebsiella pneumoniae KP1088 SHV-11 assessed as meropenem MIC at 4 ug/ml by broth microdilution method
How it was run: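 CLSI broth microdilution (M07-A9, 2012) against the clinical K. pneumoniae isolate. Carbapenem MICs were read alone and with 9f held at a fixed 4 μg/mL.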

[15] = Inhibition of Escherichia coli recombinant CMY-2 assessed as substrate nitrocefin degradation preincubated for 10 mins followed by substrate addition measured every 10 secs for 10 mins by spectrophotometric analysis; how it was run: as §3
[16] = target: Beta lactamase TEM-1 (Klebsiella pneumoniae) (UniProt Q7B899); test: Inhibition of Klebsiella pneumoniae KP1084 TEM-1 assessed as imipenem MIC at 4 ug/ml by broth microdilution method
Beta lactamase TEM-1 (Klebsiella pneumoniae), sequence (Q7B899 as listed by the source): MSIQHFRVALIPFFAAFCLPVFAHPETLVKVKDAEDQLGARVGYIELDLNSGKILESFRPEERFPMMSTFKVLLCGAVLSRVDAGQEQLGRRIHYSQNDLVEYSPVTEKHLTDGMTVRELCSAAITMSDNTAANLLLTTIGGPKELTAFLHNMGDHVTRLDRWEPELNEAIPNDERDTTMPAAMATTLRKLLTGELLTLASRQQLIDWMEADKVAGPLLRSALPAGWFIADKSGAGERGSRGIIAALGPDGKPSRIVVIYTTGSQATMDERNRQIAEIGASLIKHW

Klebsiella oxytoca [17] = test: Inhibition of Klebsiella oxytoca KX1019 OXA-2 assessed as biapenem MIC at 4 ug/ml by broth microdilution method
Klebsiella oxytoca [18] = test: Inhibition of Klebsiella oxytoca KX1019 OXA-2 assessed as ertapenem MIC at 4 ug/ml by broth microdilution method
[19] = target: Beta-lactamase (Klebsiella pneumoniae) (UniProt Q93LQ9); test: Inhibition of Klebsiella pneumoniae KP1004 KPC 2 carbapenemase assessed as minimum concentration required to reduce biapenem MIC from […] ug/ml to 1 ug/mL by broth microdilution method
Klebsiella pneumoniae [20] = test: Antibacterial activity against Klebsiella pneumoniae KP1004 by broth microdilution method; format: functional, organism-based
[21] = Cmax in rat at 100 mg/kg, iv administered as 0.5 hrs infusion by HPLC-MS method; format: ADME, organism-based; parameters: dose 100 mg/kg, route intravenous; conditions: in vivo
Klebsiella pneumoniae [22] = test: Inhibition of Klebsiella pneumoniae KP1087 CTX-M-15 assessed as imipenem MIC at 4 ug/ml by broth microdilution method
Klebsiella pneumoniae [23] = test: Inhibition of Klebsiella pneumoniae KP1008 KPC-2 assessed as meropenem MIC at 4 ug/ml by broth microdilution method; how it was run: as §2
Klebsiella pneumoniae [24] = test: Inhibition of Klebsiella pneumoniae KP1087 CTX-M-15 assessed as ertapenem MIC at 4 ug/ml by broth microdilution method; how it was run: as §2
Klebsiella pneumoniae [25] = test: Inhibition of Klebsiella pneumoniae KP1004 KPC-2 assessed as biapenem MIC at 4 ug/ml by broth microdilution method; how it was run: as §2
Escherichia coli = test: Inhibition of Escherichia coli EC1009 TEM-10 assessed as cefepime MIC at 4 ug/ml by broth microdilution method; how it was run: as §1
[26] = target: Beta lactamase TEM-1 (Klebsiella pneumoniae) (UniProt Q7B899); test: Inhibition of Klebsiella pneumoniae KP1087 TEM-1 assessed as ertapenem MIC at 4 ug/ml by broth microdilution method; how it was run: as §2
[27] = Inhibition of Escherichia coli recombinant TEM-10 assessed as substrate nitrocefin degradation preincubated for 10 mins followed by substrate addition measured every 10 secs for 10 mins by spectrophotometric analysis; how it was run: as §3

**Q.** Which AUC(0-inf) [1] does the source give for `O=C(O)C[C@@H]1CC[C@H](NC(=O)Cc2cccs2)B(O)O1` [VABORBACTAM] here?
**A.** Its AUC(0-inf) is 239 µg·h/mL.

**Q.** What about the MIC [2] of the same compound?
**A.** Its MIC is 0.25 µg/mL.

**Q.** And the MIC (Klebsiella pneumoniae [3])?
**A.** Its MIC is 2 µg/mL.

**Q.** What about the AUC at 3 h [4] of the same compound?
**A.** Its AUC at 3 h is 100000 ng·h/mL.

**Q.** What about the MIC (Klebsiella oxytoca [5]) of the same compound?
**A.** Its MIC is 0.5 µg/mL.

**Q.** What about the MIC (Enterobacter cloacae) of the same compound?
**A.** The MIC was less than 0.06 µg/mL.

**Q.** And the MIC [6]?
**A.** The MIC was less than 0.06 µg/mL.

**Q.** What about the MIC (Klebsiella pneumoniae [7]) of the same compound?
**A.** Its MIC is no more than 0.06 µg/mL.

**Q.** What about the deltalog10CFU (Klebsiella pneumoniae [8]) of the same compound?
**A.** Its deltalog10CFU is -2.03.

**Q.** What about the IC50 (Neutrophil elastase) of the same compound?
**A.** The IC50 was greater than 1 mM.

**Q.** And the MIC [9]?
**A.** Its MIC is less than 0.06 µg/mL.

**Q.** What about the MIC [10] of the same compound?
**A.** The MIC was 0.25 µg/mL.

**Q.** And the Ki [11]?
**A.** The Ki was 53 nM.

**Q.** And the MIC (Klebsiella aerogenes)?
**A.** Its MIC is 0.5 µg/mL.

**Q.** What about the MIC (Klebsiella pneumoniae [12]) of the same compound?
**A.** Its MIC is 2 µg/mL.

**Q.** What about the MIC [13] of the same compound?
**A.** The MIC was 0.25 µg/mL.

**Q.** And the MIC (Klebsiella pneumoniae [14])?
**A.** The MIC was no more than 0.06 µg/mL.

**Q.** What about the Ki [15] of the same compound?
**A.** Its Ki is 99 nM.

**Q.** What about the MIC [16] of the same compound?
**A.** Its MIC is 0.25 µg/mL.

**Q.** What about the MIC (Klebsiella oxytoca [17]) of the same compound?
**A.** The MIC was 0.25 µg/mL.

**Q.** What about the MIC (Klebsiella oxytoca [18]) of the same compound?
**A.** Its MIC is 0.25 µg/mL.

**Q.** And the MEC [19]?
**A.** Its MEC is 0.02 µg/mL.

**Q.** What about the Activity (Klebsiella pneumoniae [20]) of the same compound?
**A.** The Activity was “inactive”.

**Q.** What about the Cmax [21] of the same compound?
**A.** Its Cmax is 231 µg/mL.

**Q.** And the MIC (Klebsiella pneumoniae [22])?
**A.** Its MIC is 0.25 µg/mL.

**Q.** And the MIC (Klebsiella pneumoniae [23])?
**A.** Its MIC is no more than 0.06 µg/mL.

**Q.** What about the MIC (Klebsiella pneumoniae [24]) of the same compound?
**A.** The MIC was 2 µg/mL.

**Q.** And the MIC (Klebsiella pneumoniae [25])?
**A.** The MIC was no more than 0.06 µg/mL.

**Q.** What about the MIC (Escherichia coli) of the same compound?
**A.** The MIC was 4 µg/mL.

**Q.** What about the MIC [26] of the same compound?
**A.** The MIC was 2 µg/mL.

**Q.** What about the Ki [27] of the same compound?
**A.** Its Ki is 110 nM.
